Reference: article PMC10527666 (Molecular imaging and biology, 2023)

Columns and labels:
Aβ42 fibrils = Aβ42 fibrils (Homo sapiens, UniProt P05067); test: Competition binding assay against [^3H]BF2846
Method in brief: (§1)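 Fibrils (α-synuclein 50 nM; Aβ42 100 nM) incubated with 3 nM [³H]BF2846 and varying concentrations of test compound in 50 mM Tris-HCl pH 7.4, 1 h at 37 °C. Nonspecific binding was defined with 0.5 μM unlabeled BF2846, and fibril-free filter blanks were run. Samples were GF/C-filtered, washed with 10 mM Tris/150 mM NaCl and scintillation-counted after 12 h, in triplicate. Ki was obtained by nonlinear regression using radioligand Kd.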

α-synuclein fibrils [1] = biological target: T1, α-synuclein fibrils (Homo sapiens, UniProt P37840); test: Compound screening, 1-point inhibition of [^3H]BF2846 binding; settings: read-out: % Inhibition [^3H]BF-2846
Method in brief: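 Human α-synuclein (C-terminal intein fusion, expressed in E. coli BL21(DE3), purified, quantified by A280) was fibrillised. Fibrils at 100 nM were incubated with 100 nM test compound and 3 nM [³H]BF2846 in 50 mM Tris-HCl pH 7.4, 1 h at 37 °C, with nonspecific binding defined by 0.5 μM BF2846. Samples were GF/C-filtered and scintillation-counted, in triplicate. Bound radioligand was expressed as % of total binding and tested by one-way ANOVA.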

α-synuclein fibrils [2] = biological target: T1, α-synuclein fibrils; test: Competition binding assay against [^3H]BF2846
Method in brief: as §1

Chain of Aβ42 fibrils (P05067 672-713 limits assumed): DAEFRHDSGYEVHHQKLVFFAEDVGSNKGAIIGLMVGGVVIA

SMILES	Ki (Aβ42 fibrils)	inhibition at 0.1 µM (α-synuclein fibrils [1])	Ki (α-synuclein fibrils [2])
COc1ccc(C(=O)Nc2cc(-c3ccc(Br)cc3)no2)cc1 [Compound 15, N-(3-(4-bromophenyl)isoxazol-5-yl)-4-methoxybenzamide]	0.0361 µM	80%	0.011 µM
COc1ccc(C(=O)Nc2cc(-c3ccc(I)cc3)no2)cc1 [Compound 21, N-(3-(4-iodophenyl)isoxazol-5-yl)-4-methoxybenzamide]	–	–	0.0036 µM
